Results reported in ChEMBL document CHEMBL5058577, “EUbOPEN Chemogenomics Library 2 (Multiplex)” (2022).

System: U2OS
Assay: Multiplex assay against U2OS
Format: toxicity, cell-based
Settings: human
Procedure, shortened: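 Tubulin, mitochondrial-mass and membrane-permeability phenotypes are per cents of healthy-nucleus cells. Cells were gated by CellPathfinder machine learning into Hoechst high-intensity objects or normal cells, normal cells into healthy, pyknosed or fragmented nuclei, and pyknosed cells into mitotic or apoptotic. Before that, live cells stained at seeding with Hoechst33342, BioTracker Green Microtubule Cytoskeleton Dye, MitoTracker Red and Annexin V Alexa Fluor 680 were imaged on a CQ1 microscope at 37°C and 5% CO2 after compound addition.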

[1] = 12 h, 1 µM, compound concentration 1 uM, replicate 1
[2] = 12 h, 1 µM, compound concentration 1 uM, replicate 2
[3] = 12 h, 10 µM, compound concentration 10 uM, replicate 1
[4] = 12 h, 10 µM, compound concentration 10 uM, replicate 2
[5] = 24 h, 1 µM, compound concentration 1 uM, replicate 1
[6] = 24 h, 1 µM, compound concentration 1 uM, replicate 2
[7] = 24 h, 10 µM, compound concentration 10 uM, replicate 1
[8] = 24 h, 10 µM, compound concentration 10 uM, replicate 2
[9] = 48 h, 1 µM, compound concentration 1 uM, replicate 1
[10] = 48 h, 1 µM, compound concentration 1 uM, replicate 2
[11] = 48 h, 10 µM, compound concentration 10 uM, replicate 1
[12] = 48 h, 10 µM, compound concentration 10 uM, replicate 2

Q: Which results are given for CC(C)COc1ccc(CNC(=O)N(Cc2ccc(F)cc2)C2CCN(C)CC2)cc1 [PIMAVANSERIN]?
A: Population Apoptotic (%) [1]: 84%; Population Fragmented Nuclei (%) [1]: 23%; Population Healthy Nuclei (%) [1]: 67%; Population Hoechst High Intensity Objects (%) [1]: 2%; Population Membrane Permeable-Phenotype (%) [1]: 6%; Population Mitochondria Different-Phenotype (%) [1]: 3%; Population Mitotic Cells (%) [1]: 16%; Population Normal (%) [1]: 97%; Population Pyknosed Nuclei (%) [1]: 9%; Population Tubulin-Different-Phenotype (%) [1]: 5%; Total Cell Count [1]: 265; Population Apoptotic (%) [2]: 100%; Population Fragmented Nuclei (%) [2]: 11%; Population Healthy Nuclei (%) [2]: 80%; Population Hoechst High Intensity Objects (%) [2]: 0%; Population Mitochondria Different-Phenotype (%) [2]: 4%; Population Mitotic Cells (%) [2]: 0%; Population Normal (%) [2]: 99%; Population Pyknosed Nuclei (%) [2]: 7%; Population Tubulin-Different-Phenotype (%) [2]: 6%; Total Cell Count [2]: 136; Population Apoptotic (%) [3]: 67%; Population Fragmented Nuclei (%) [3]: 23%; Population Healthy Nuclei (%) [3]: 48%; Population Hoechst High Intensity Objects (%) [3]: 5%; Population Membrane Permeable-Phenotype (%) [3]: 48%; Population Mitochondria Different-Phenotype (%) [3]: 73%; Population Mitotic Cells (%) [3]: 32%; Population Normal (%) [3]: 94%; Population Pyknosed Nuclei (%) [3]: 27%; Population Tubulin-Different-Phenotype (%) [3]: 77%; Total Cell Count [3]: 202; Population Apoptotic (%) [4]: 71%; Population Fragmented Nuclei (%) [4]: 18%; Population Healthy Nuclei (%) [4]: 54%; Population Hoechst High Intensity Objects (%) [4]: 4%; Population Membrane Permeable-Phenotype (%) [4]: 26%; Population Mitochondria Different-Phenotype (%) [4]: 70%; Population Mitotic Cells (%) [4]: 28%; Population Normal (%) [4]: 95%; Population Pyknosed Nuclei (%) [4]: 26%; Population Tubulin-Different-Phenotype (%) [4]: 52%; Total Cell Count [4]: 124; Population Apoptotic (%) [5]: 92%; Population Fragmented Nuclei (%) [5]: 22%; Population Healthy Nuclei (%) [5]: 67%; Population Hoechst High Intensity Objects (%) [5]: 2%; Population Membrane Permeable-Phenotype (%) [5]: 10%; Population Mitochondria Different-Phenotype (%) [5]: 4%; Population Mitotic Cells (%) [5]: 7%; Population Normal (%) [5]: 97%; Population Pyknosed Nuclei (%) [5]: 9%; Population Tubulin-Different-Phenotype (%) [5]: 6%; Total Cell Count [5]: 294; Population Apoptotic (%) [6]: 78%; Population Fragmented Nuclei (%) [6]: 11%; Population Healthy Nuclei (%) [6]: 80%; Population Hoechst High Intensity Objects (%) [6]: 1%; Population Membrane Permeable-Phenotype (%) [6]: 11%; Population Mitochondria Different-Phenotype (%) [6]: 8%; Population Mitotic Cells (%) [6]: 21%; Population Normal (%) [6]: 98%; Population Pyknosed Nuclei (%) [6]: 8%; Total Cell Count [6]: 163; Population Apoptotic (%) [7]: 88%; Population Fragmented Nuclei (%) [7]: 28%; Population Healthy Nuclei (%) [7]: 40%; Population Hoechst High Intensity Objects (%) [7]: 10%; Population Membrane Permeable-Phenotype (%) [7]: 32%; Population Mitochondria Different-Phenotype (%) [7]: 67%; Population Mitotic Cells (%) [7]: 11%; Population Normal (%) [7]: 89%; Population Pyknosed Nuclei (%) [7]: 31%; Population Tubulin-Different-Phenotype (%) [7]: 49%; Total Cell Count [7]: 214; Population Apoptotic (%) [8]: 79%; Population Fragmented Nuclei (%) [8]: 16%; Population Healthy Nuclei (%) [8]: 50%; Population Hoechst High Intensity Objects (%) [8]: 3%; Population Membrane Permeable-Phenotype (%) [8]: 30%; Population Mitochondria Different-Phenotype (%) [8]: 75%; Population Mitotic Cells (%) [8]: 20%; Population Normal (%) [8]: 96%; Population Pyknosed Nuclei (%) [8]: 33%; Total Cell Count [8]: 135; Population Apoptotic (%) [9]: 87%; Population Fragmented Nuclei (%) [9]: 19%; Population Healthy Nuclei (%) [9]: 68%; Population Hoechst High Intensity Objects (%) [9]: 2%; Population Membrane Permeable-Phenotype (%) [9]: 6%; Population Mitochondria Different-Phenotype (%) [9]: 5%; Population Mitotic Cells (%) [9]: 12%; Population Normal (%) [9]: 97%; Population Pyknosed Nuclei (%) [9]: 12%; Population Tubulin-Different-Phenotype (%) [9]: 4%; Total Cell Count [9]: 393; Population Apoptotic (%) [10]: 92%; Population Fragmented Nuclei (%) [10]: 12%; Population Healthy Nuclei (%) [10]: 76%; Population Hoechst High Intensity Objects (%) [10]: 1%; Population Membrane Permeable-Phenotype (%) [10]: 5%; Population Mitotic Cells (%) [10]: 7%; Population Normal (%) [10]: 98%; Population Pyknosed Nuclei (%) [10]: 11%; Population Tubulin-Different-Phenotype (%) [10]: 2%; Total Cell Count [10]: 234; Population Apoptotic (%) [11]: 98%; Population Fragmented Nuclei (%) [11]: 38%; Population Healthy Nuclei (%) [11]: 19%; Population Hoechst High Intensity Objects (%) [11]: 13%; Population Membrane Permeable-Phenotype (%) [11]: 40%; Population Mitochondria Different-Phenotype (%) [11]: 56%; Population Mitotic Cells (%) [11]: 1%; Population Normal (%) [11]: 86%; Population Pyknosed Nuclei (%) [11]: 42%; Population Tubulin-Different-Phenotype (%) [11]: 54%; Total Cell Count [11]: 222; Population Apoptotic (%) [12]: 95%; Population Healthy Nuclei (%) [12]: 15%; Population Hoechst High Intensity Objects (%) [12]: 8%; Population Membrane Permeable-Phenotype (%) [12]: 66%; Population Mitochondria Different-Phenotype (%) [12]: 80%; Population Mitotic Cells (%) [12]: 4%; Population Normal (%) [12]: 91%; Population Pyknosed Nuclei (%) [12]: 45%; Population Tubulin-Different-Phenotype (%) [12]: 71%; Total Cell Count [12]: 146
